The test system of data set [1] is Jurkat. The data set is described as follows: Cytotoxicity against human Jurkat cells assessed as cell viability at 10 uM after 72 hrs by trypan blue staining assay.
Data set [2] is described as follows: Cytotoxicity against human U937 cells assessed as cell viability at 10 uM after 72 hrs by trypan blue staining assay. The settings on record: U-937, 72 h.
Data set [3] concerns Jurkat. The data set is described as follows: Cytotoxicity against human Jurkat cells assessed as inhibition of cell proliferation at 50 uM after 72 hrs by trypan blue staining assay. The format is functional. In outline: (§1)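 Trypan blue exclusion count of Jurkat, U937 or K562 cells (RPMI, 10% FCS, 37 °C, 5% CO2, 10 days' culture after thawing) exposed to compound from DMSO stock; controls received equal DMSO. Proliferation expressed relative to control; mean ± SD of three determinations, Student's t-test with p<0.05 taken as significant.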

For data set [4], the system named is Jurkat. The data set is described as follows: Cytotoxicity against human Jurkat cells assessed as reduction in cell viability after 24 to 72 hrs by CellTiter-Glo luminescent cell viability assay. The format is functional, cell-based. An outline of the steps:
(§2)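 Leukemia cells in RPMI/10% FCS at 37 °C, 5% CO2 treated for 24, 48 or 72 h. Equal volume of CellTiter-Glo reagent added, 10 min in the dark at RT, ATP luminescence converted to viable cell number. Normalized to untreated control (%), etoposide as positive control; mean ± SD of three determinations; IC50 from concentration-response.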

Another data set deals with PBMC. The experiment in a line: Cytotoxicity against human PBMC assessed as reduction in cell viability at 10 to 50 after 24 to 72 hrs by CellTiter-Glo luminescent cell viability assay. It counts as cell-based. In outline: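 PBMCs isolated from healthy donor buffy coats (blood diluted 1/3 in RPMI, Ficoll, 400 × g, 20 min), kept 24 h at 37 °C, 5% CO2, then treated 24–72 h. ATP read by CellTiter-Glo luminescence (10 min, dark, RT), normalized to untreated control (%); etoposide positive control; mean ± SD, n=3.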

Data set [5] concerns K562. The data set is described as follows: Cytotoxicity against human K562 cells assessed as inhibition of cell proliferation at 10 to 50 uM after 8 to 72 hrs by trypan blue staining assay. It counts as functional, cell-based. In outline:
as §1

A short description of data set [6]: Cytotoxicity against human U937 cells assessed as reduction in cell viability at 10 to 50 uM after 48 hrs by CellTiter-Glo luminescent cell viability assay. It counts as functional, U-937. An outline of the steps:
as §2

Data set [7] is described as follows: Cytotoxicity against human U937 cells assessed as reduction in cell viability at 10 to 50 uM after 72 hrs by CellTiter-Glo luminescent cell viability assay. The format is functional, U-937. In outline:
as §2
(In general: In ATP-based viability assays light output follows the ATP content of the culture.)

For data set [8], the system named is Jurkat. The experiment in a line: Cytotoxicity against human Jurkat cells assessed as inhibition of cell proliferation after 72 hrs by trypan blue staining assay. The format is functional, cell-based. An outline of the steps: as §1
Data set [9] can be described thus: Cytotoxicity against human U937 cells assessed as inhibition of cell proliferation at 30 uM after 72 hrs by trypan blue staining assay. The format is functional. The settings on record: U-937, 72 h. In outline: as §1
The subject of data set [10] is K562. The experiment in a line: Cytotoxicity against human K562 cells assessed as reduction in cell viability after 24 to 72 hrs by CellTiter-Glo luminescent cell viability assay. It counts as functional, cell-based. An outline of the steps:
as §2

The test system of data set [11] is Jurkat. The experiment in a line: Cytotoxicity against human Jurkat cells assessed as reduction in cell viability after 72 hrs by CellTiter-Glo luminescent cell viability assay. The format is functional, cell-based. An outline of the steps:
as §2

Data set [12] concerns K562. The experiment in a line: Cytotoxicity against human K562 cells assessed as reduction in cell viability after 72 hrs by CellTiter-Glo luminescent cell viability assay. The settings on record: K562, 72 h. It counts as functional, cell-based. In outline:
as §2

The test system of data set [13] is Jurkat. The experiment in a line: Induction of apoptosis in human Jurkat cells assessed as caspase-7 cleavage at 20 uM after 48 hrs Western blotting method. It counts as functional, cell-based. An outline of the steps: (§3)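 Jurkat cells (10⁷ per sample) treated up to 48 h, lysed on ice in hypertonic detergent buffer with protease inhibitors, cleared at 15,000 × g, 15 min, 4 °C. Separated by 10% SDS-PAGE, transferred to nitrocellulose, probed with anti-caspase 3 or anti-caspase 7 (1/1000) and HRP secondary; β-actin loading control.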
In general terms: A western blot detects proteins with antibodies after separation by electrophoresis.

In data set [14] the test system is Jurkat. The data set is described as follows: Induction of apoptosis in human Jurkat cells assessed as caspase-3 cleavage at 20 uM after 48 hrs Western blotting method. It counts as functional, cell-based. In outline: as §3
The nature of data set [15]: Cytotoxicity against human U937 cells assessed as reduction in cell viability after 72 hrs by CellTiter-Glo luminescent cell viability assay. The format is functional, cell-based. The settings on record: U-937, 72 h. In outline: as §2
For a further data set, the system named is U-937. The data set is described as follows: Cytotoxicity against human U937 cells assessed as inhibition of cell viability at 20 uM after 72 hrs by trypan blue staining assay. It counts as functional, cell-based.
Data set [16] deals with K562. The experiment in a line: Cytostatic effect against human K562 cells at >30 uM after 72 hrs by trypan blue staining assay. The format is functional, cell-based. An outline of the steps: as §1
The test system of data set [17] is K562. The data set is described as follows: Cytotoxicity against human K562 cells assessed as inhibition of cell proliferation at 20 uM after 72 hrs by trypan blue staining assay. It counts as functional, cell-based. In outline: as §1

The source made the active and inactive calls. The calls are words filed in the database; no cut-off is given here.

As for `COc1ccccc1C1CC(=O)c2ccc3c(c2O1)OCO3` (configuration not stated), the results for the viability at 10 µM (with Jurkat [1]; in [2]) were 83.2% and 74%, respectively.
The matching figures for `COc1ccc(/C=C/C(=O)c2ccc3c(c2O)OCO3)cc1`: 80.6% and 80.9%.
On to `COc1ccc(C2CC(=O)c3ccc4c(c3O2)OCO4)cc1` (configuration not stated), for which the values for the viability at 10 µM (with Jurkat [1]; in data set [2]) were 88.2% and 81.7%, respectively.
Turning to `COc1ccccc1-c1cc(=O)c2ccc3c(c2o1)OCO3`, the viability at 10 µM with Jurkat [1] was found to be 91.6%; in data set [2], 82.7%.
On to `COc1cc(/C=C/C(=O)c2ccc3c(c2O)OCO3)cc(OC)c1OC`, for which the inhibition at 50 µM in the data set with Jurkat [3] is 70%. Moreover, the inhibition result in the data set with Jurkat [4] and in the data set with Jurkat [8] was “Dose-dependent effect” in each case. Further, the values for the viability at 10 µM (with Jurkat [1]; in [2]) were 56.1% and 64.4%, respectively. Also, the Activity entry in the data set on PBMC was “Non-toxic”. Moreover, the inhibition result in the data set on K562 [5] and with K562 [10] was “inactive” each time. Moreover, the entries for the “inhibition (INH)” value in [6] and in data set [7] were 35% and 20%, respectively. For the same compound, the inhibition at 30 µM in data set [9] amounted to 41%.
`COc1ccc(-c2cc(=O)c3ccc4c(c3o2)OCO4)cc1`: the figures for the viability at 10 µM (in the data set on Jurkat [1]; in [2]) were 81.2% and 76.5%, respectively.
The matching figures for `COc1ccc(C2CC(=O)c3ccc4c(c3O2)OCO4)cc1OC` (configuration not stated): 74.9% and 80.4%.
With `COc1ccc(-c2cc(=O)c3ccc4c(c3o2)OCO4)cc1OC`, the viability at 10 µM in the data set on Jurkat [1] came to 87.9%; in data set [2], 82.5%.
Regarding `COc1ccc(/C=C/C(=O)c2ccc3c(c2O)OCO3)cc1OC`, the viability at 10 µM in the data set with Jurkat [1] turned out to be 77.5%; in [2], 69.3%.
In the case of `COc1ccccc1/C=C/C(=O)c1ccc2c(c1O)OCO2`, the figures for the IC50 (in the data set with Jurkat [11]; in the data set on K562 [12]; in data set [15]) were 13.7 µM, 42.3 µM and 11.4 µM, respectively. The values for the viability at 10 µM (with Jurkat [1]; in data set [2]) were 59% and 55.4%, respectively. Besides, the result in the data set with Jurkat [13], with Jurkat [14] and in the data set with K562 [16] was Active. In addition, the Activity entry in the data set on PBMC was “Non-toxic”. For the same compound, the inhibition entry in the data set on U-937 and in the data set with K562 [17] was “Active” throughout.
Take `COc1cc(C2CC(=O)c3ccc4c(c3O2)OCO4)cc(OC)c1OC` (configuration not stated): the viability at 10 µM in the data set with Jurkat [1] amounted to 69.7%; in data set [2], 68.3%.
Consider `COc1cc(-c2cc(=O)c3ccc4c(c3o2)OCO4)cc(OC)c1OC`, for which the viability at 10 µM in the data set on Jurkat [1] is 76%; in data set [2], 90.5%.

The term viability denotes the share of living cells, or the viability signal relative to a control. In general, inhibition refers to the percentage by which the read-out fell short of the control. Usually IC50 stands for the concentration that gives 50% inhibition.

The values are drawn from ChEMBL document CHEMBL3351715, “Methylenedioxy flavonoids: assessment of cytotoxic and anti-cancer potential in human leukemia cells” (Eur J Med Chem, 2014).
